Efflux pump mplx: blocks antifungal efflux pumps in multiplex yeast assay; S. cerevisiae Candida pump triplex, Nile Red efflux; 0.44% of 330,000 active; inhibition, % at 10 µM;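 active means plate passing quality check with inhibition over a set limit, or well fluorescence over plate mean plus 4 SD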;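 further: Nile Red retained in pooled yeast measured as flow cytometry median fluorescence; 0% = buffer negative control and 100% = Enniatin B positive control; higher means more Nile Red kept so more efflux inhibition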
AHR act: human AHR activation; P35869; AHR-responsive luciferase reporter cells, luminescence; activation, % at 5 µM; 2.5% of 320,000 active; AID 2796; in the data active means activation above about 47%;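 further: 0% = vehicle wells and 100% = reference agonist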
H9c2 TAG inh: reduces triacylglycerol accumulation in H9c2 cells; AID 651582; inhibition, % at 12.5 µM; Nile Red lipid (TAG) fluorescence; cells loaded with 200 µM oleic acid; 0.66% of 230,000 active;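 active means pattern-corrected inhibition of lipid staining of at least 50% with the nuclear-stain viability signal not falling by more than 50%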;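 further: 0% = DMSO wells and 100% = triacsin C control wells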
TbMetRS inhib: blocks T. brucei methionyl-tRNA synthetase activity; inhibition, % at 11.9 µM; 0.4% of 360,000 active; purified T. brucei MetRS, ATP depletion, Kinase-Glo luminescence;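 active means inhibition above a per-plate cutoff of the control wells' mean inhibition plus 3 SD, cut at about 5.5% in these data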;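 further: 0% = DMSO wells median and 100% = median of wells with control inhibitor compound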
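System: purified T. brucei MetRS enzyme / Detection: Kinase-Glo luciferase luminescence reporting remaining unconsumed ATP / Medium: HEPES buffer with MgCl2, KCl, DTT, spermine, BSA, pyrophosphatase / Replication: singlicate, one well per compound / Evaluation: percent inhibition relative to median high and low control wells / Schedule: 2 h aminoacylation at 25 °C after 15 min preincubation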
SMARCA2 activ: activators of SMARCA2 function. activation, % at 9.1 µM. MG213 cells, MMTV-luciferase reporter, dexamethasone, overnight. 1% of 370,000 active. AID 652017; in the data active means activation above about 7.8%;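 further: 0% = vehicle wells and 100% = reference activator wells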
* = called active by the depositor. This is a sample that favours compounds with a hit; in the whole collection about 4.1% have one here.

Results for CN1CCN([C@@H]2CS(=O)(=O)N[C@H]2COCc2ccccc2)CC1 ?
TbMetRS inhib: -0.9; SMARCA2 activ: -2.8

How did CC(=O)Nc1ccc(C2=NN(Cc3nnc(-c4ccccc4)o3)C(=O)SC2)cc1 do in these assays?
Efflux pump mplx: -0.1; AHR act: 76.3*; TbMetRS inhib: -0.4; SMARCA2 activ: -1.1

How did Cc1[nH]n(-c2ccccc2)c(=O)c1N=Nc1nccs1 do in these assays?
Efflux pump mplx: -0.3; AHR act: 86.4*; H9c2 TAG inh: 8.9; TbMetRS inhib: -0.1; SMARCA2 activ: -1.9

Results for CC(=O)OCCCNc1cc(Sc2nc3ccccc3s2)c2nonc2c1[N+](=O)[O-] ?
Efflux pump mplx: 0.0; AHR act: 16.0; TbMetRS inhib: -0.8

Results for COc1ccccc1/C=C/C(=O)NC(=S)N1CCN(C)CC1 ?
Efflux pump mplx: -0.2; H9c2 TAG inh: -1.4; TbMetRS inhib: -0.4; SMARCA2 activ: 0.4

Results for CC1=C([N+](=O)[O-])C(c2ccccc2)C2=C(N1)c1ccccc1C2=O (centres undefined) ?
Efflux pump mplx: -0.1; AHR act: 8.7; H9c2 TAG inh: 59.8*; TbMetRS inhib: -0.1; SMARCA2 activ: -1.9

What do the screens show for `COc1ccc(-c2nc(-c3cccs3)c(-c3cccs3)[nH]2)cc1O`?
Efflux pump mplx: 0.3; AHR act: 47.5*; H9c2 TAG inh: 6.3; TbMetRS inhib: -0.1; SMARCA2 activ: -0.5

How did COc1cccc(Cn2nnc(C(=O)Nc3ccc(C)cc3)c2N)c1 do in these assays?
Efflux pump mplx: -0.1; AHR act: -2.0; H9c2 TAG inh: -18.5; TbMetRS inhib: 0.3; SMARCA2 activ: -0.5

How did CCc1ccc2nc(/N=C(\N)NC(=O)c3ccccc3)nc(C)c2c1 do in these assays?
Efflux pump mplx: 0.1; AHR act: 24.8; H9c2 TAG inh: -3.5; TbMetRS inhib: -0.2; SMARCA2 activ: 7.9*

How did CC(=O)Nc1ccc(SC[C@H](CC(C)C)N2CCN(CCc3ccccc3)CCC2=O)cc1 do in these assays?
Efflux pump mplx: 0.3; AHR act: 48.3*; H9c2 TAG inh: 11.7; TbMetRS inhib: -0.3; SMARCA2 activ: -0.6

Results for Cc1cc(C)nc(Nc2ccccc2F)n1 ?
Efflux pump mplx: 0.1; AHR act: -0.8; TbMetRS inhib: -0.5; SMARCA2 activ: -0.7

How did CC1=NN(c2ccc(C(F)(F)F)cn2)C(=O)C1 do in these assays?
Efflux pump mplx: 0.0; AHR act: 50.6*; TbMetRS inhib: -0.7; SMARCA2 activ: 3.0

What do the screens show for `COC(=O)/C=C/c1ccc(-n2cncn2)cc1`?
Efflux pump mplx: -0.1; AHR act: 4.8; TbMetRS inhib: 1.6; SMARCA2 activ: 7.8*

Results for Cc1cc(N/N=C/c2ccc(O)cc2O)nc(-n2nc(C)cc2C)n1 ?
Efflux pump mplx: 0.1; AHR act: -0.1; TbMetRS inhib: -0.6; SMARCA2 activ: 1.1

Results for CSc1c2c(nc3ncnn13)CCC2 ?
Efflux pump mplx: 0.0; AHR act: -2.2; TbMetRS inhib: -0.1; SMARCA2 activ: 4.7

Results for CC(=NNc1nc2ccccc2s1)c1ncccn1 ?
H9c2 TAG inh: 63.2*; TbMetRS inhib: 0.1; SMARCA2 activ: 2.5

What do the screens show for `COc1ccccc1Nc1nc(NCC(C)C)nc(N)c1[N+](=O)[O-]`?
Efflux pump mplx: -0.2; AHR act: 79.1*; H9c2 TAG inh: -8.5; TbMetRS inhib: -0.1; SMARCA2 activ: 0.8

How did CCN1Cc2nnn(Cc3ccccc3)c2-c2ccccc2S1(=O)=O do in these assays?
SMARCA2 activ: 0.2

Results for O=C(CNS(=O)(=O)c1ccccc1)OCC(=O)c1c[nH]c2ccccc12 ?
Efflux pump mplx: -0.1; AHR act: 47.4*; H9c2 TAG inh: 7.3; TbMetRS inhib: 0.6; SMARCA2 activ: -0.6

What do the screens show for `C#CCOCCOCCOCCNc1nc(N2CCN(C(=O)CCCCCCCCCCNC(=O)[C@H](CO)n3cc(CCCCCN)nn3)CC2)nc(N2CCN(C(=O)CCCCCCCCCCNC(=O)[C@H](CCCN=C(N)N)n3cc(C[C@@H](C)CC)nn3)CC2)n1`?
Efflux pump mplx: 0.1; AHR act: 1.3

Results for O=C1NC(=Nc2ccc(O)cc2)S/C1=C/c1ccco1 ?
Efflux pump mplx: -0.2; AHR act: 9.2; H9c2 TAG inh: 34.9; TbMetRS inhib: 1.1; SMARCA2 activ: -3.5

How did COCC(=O)N(C[C@H]1[C@H](c2ccccc2)[C@@H](CO)N1C(=O)NC(C)C)C(C)C do in these assays?
SMARCA2 activ: -2.0

How did COc1ccc(C(=O)CSC2=C(C#N)C3(CCCCC3)C(C#N)=C(N)N2)cc1 do in these assays?
Efflux pump mplx: -0.3; AHR act: 51.8*; TbMetRS inhib: 2.7; SMARCA2 activ: -3.4

How did O=C(CSc1nnnn1C1CCCCC1)Nc1ccc2c(c1)OCO2 do in these assays?
Efflux pump mplx: 0.2; AHR act: 19.8; TbMetRS inhib: -0.6; SMARCA2 activ: -0.6
